# ChEMBL document CHEMBL4152337, “Novel indolo-sophoridinic scaffold as Topo I inhibitors: Design, synthesis and biological evaluation as anticancer agents” (Eur J Med Chem, 2018)
# Calls of active or inactive are those of the source. No cut-off for these calls is given here.
# Columns and labels:
# HepG2 [1] = assay: Cytotoxicity against human HepG2 cells assessed as reduction in cell viability after 48 hrs by MTT assay; format: functional, cell-based; settings: HepG2, 48 h
# Summary of the method: (§1)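 Cells at 3–4 × 10⁴/mL in DMEM + 10% FBS, pre-incubated 24 h in 5% CO₂. Then exposed 48 h to serial dilutions at 1, 5, 10, 20 and 50 µM; final DMSO <0.1%. MTT (5 mg/mL solution) added for 4 h at 37 °C, supernatant removed, formazan dissolved in DMSO, colorimetric read-out.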
# CNE-2 = assay: Cytotoxicity against human CNE2 cells assessed as reduction in cell viability after 48 hrs by MTT assay; format: functional, cell-based; settings: CNE-2, 48 h; summary of the method: as §1
# A549 = assay: Cytotoxicity against human A549 cells assessed as reduction in cell viability after 48 hrs by MTT assay; format: functional, cell-based; settings: A549, 48 h; summary of the method: as §1
# [2] = target: T1, DNA topoisomerase 1 (Homo sapiens) (UniProt P11387); assay: Inhibition of recombinant human topoisomerase-1-mediated relaxation of supercoiled pBR322 DNA at 500 uM after 30 mins by ethidium bromide staining based assay
# T1 sequence (whole entry): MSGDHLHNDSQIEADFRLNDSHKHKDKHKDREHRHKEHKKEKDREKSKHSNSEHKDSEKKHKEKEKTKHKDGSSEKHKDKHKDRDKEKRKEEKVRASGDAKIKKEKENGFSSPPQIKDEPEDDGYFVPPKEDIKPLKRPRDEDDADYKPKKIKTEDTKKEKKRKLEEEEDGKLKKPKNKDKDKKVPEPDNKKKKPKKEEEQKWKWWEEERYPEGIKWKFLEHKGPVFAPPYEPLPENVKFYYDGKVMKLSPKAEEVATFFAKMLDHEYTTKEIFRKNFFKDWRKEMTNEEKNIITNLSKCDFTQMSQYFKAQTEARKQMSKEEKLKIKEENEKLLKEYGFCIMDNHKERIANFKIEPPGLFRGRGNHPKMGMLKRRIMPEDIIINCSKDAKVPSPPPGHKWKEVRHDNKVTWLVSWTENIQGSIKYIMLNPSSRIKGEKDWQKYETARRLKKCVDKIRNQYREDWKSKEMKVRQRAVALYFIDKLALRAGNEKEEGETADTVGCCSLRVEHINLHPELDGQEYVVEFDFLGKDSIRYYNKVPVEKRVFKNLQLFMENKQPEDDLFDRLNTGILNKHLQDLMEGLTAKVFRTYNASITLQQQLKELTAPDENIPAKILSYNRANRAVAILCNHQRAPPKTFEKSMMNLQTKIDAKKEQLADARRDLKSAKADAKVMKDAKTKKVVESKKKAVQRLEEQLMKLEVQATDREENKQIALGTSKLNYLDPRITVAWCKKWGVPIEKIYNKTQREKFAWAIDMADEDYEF
# Summary of the method: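 Reactions stopped with loading buffer containing 0.5% SDS, bromophenol blue and 15% glycerol. Products run on a horizontal 0.8% agarose gel in 1× TAE at 4 V/cm for 40 min at room temperature. Gel stained with ethidium bromide and imaged.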
# HepG2 [3] = assay: Cell cycle arrest in human HepG2 cells accumulation at G1 phase at 2 to 6 mM after 24 hrs by propidium iodide staining-based flow cytometric analysis; format: functional
# Summary of the method: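 HepG2 cells were seeded at 2 × 10⁵ per well in DMEM with 10% FBS and treated at three concentrations (2, 4, 6) for 24 h. Cells were fixed in cold 75% ethanol at 4 °C overnight, washed in PBS, then given RNase at 37 °C for 30 min and propidium iodide in the dark for 30 min. Read by flow cytometry; mean SD; three independent experiments.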
# HepG2 [4] = assay: Antitumor activity against human HepG2 cells xenografted in BALB/C nude mouse assessed as tumor volume at 40 mg/kg, ip treated twice per week for 25 days (reference value: 1185.78 +/- 137.44 mm3); format: functional
# HepG2 [5] = assay: Antitumor activity against human HepG2 cells xenografted in BALB/C nude mouse assessed as tumor weight at 40 mg/kg, ip treated twice per week for 25 days (reference value: 0.84 +/- 0.09 g); format: functional
# Summary of the method: (§2)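 Female BALB/c nude mice, 5–6 weeks old, with subcutaneous flank xenografts of 8 × 10⁶ HepG2 cells. Randomized when tumors reached ~150–200 mm³. Dosed ip twice weekly for 25 days at 40 mg/kg; vehicle was saline with 10% DMSO (n = 6 vehicle, n = 5 per treated group). Caliper measurements every other day, volume = 0.5 × L × W². Tumors excised and weighed at end. Mean ± SD; t-test versus vehicle.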
# HepG2 [6] = assay: Antitumor activity against human HepG2 cells xenografted in BALB/C nude mouse assessed as tumor growth at 40 mg/kg, ip treated twice per week for 25 days relative to control; format: functional; summary of the method: as §2
inhibition [2],Structure (SMILES),IC50 (HepG2 [1]) [µM],IC50 (CNE-2) [µM],IC50 (A549) [µM],Activity (HepG2 [3]),Activity (HepG2 [4]) [mm3],Activity (HepG2 [5]) [g],T/C (HepG2 [6]) [%]
,COC(=O)CCC[C@@H]1[C@H]2CCCN3CCC[C@H](CN1Cc1cn(Cc4ccc(C(F)(F)F)cc4)c4ccccc14)[C@@H]23,6.1,4.8,7.4,,,,
,COC(=O)CCC[C@@H]1[C@H]2CCCN3CCC[C@H](CN1Cc1cn(Cc4cccc(F)c4)c4ccccc14)[C@@H]23,12.1,12.1,42.3,,,,
,OCCCC[C@@H]1[C@H]2CCCN3CCC[C@H](CN1Cc1c[nH]c4ccccc14)[C@@H]23,> 50,> 50,> 50,,,,
,COC(=O)CCC[C@@H]1[C@H]2CCCN3CCC[C@H](CN1Cc1cn(Cc4c(Cl)cccc4Cl)c4ccc(F)cc14)[C@@H]23,18.4,9.3,39.8,,,,
,COC(=O)CCC[C@@H]1[C@H]2CCCN3CCC[C@H](CN1Cc1c[nH]c4ccccc14)[C@@H]23,36.5,12.1,27.8,,,,
,COC(=O)CCC[C@@H]1[C@H]2CCCN3CCC[C@H](CN1Cc1cn(Cc4c(Cl)cccc4Cl)c4ccccc14)[C@@H]23,8.5,6.7,3.7,,,,
,COC(=O)CCC[C@@H]1[C@H]2CCCN3CCC[C@H](CN1Cc1cn(Cc4ccc(F)cc4)c4ccccc14)[C@@H]23,8.6,3.5,29.6,,,,
Active,COC(=O)CCC[C@@H]1[C@H]2CCCN3CCC[C@H](CN1Cc1cn(Cc4ccc(Cl)cc4)c4ccccc14)[C@@H]23,6.5,4.6,5.2,,,,
,COC(=O)CCC[C@@H]1[C@H]2CCCN3CCC[C@H](CN1Cc1c[nH]c4ccc(Br)cc14)[C@@H]23,31.8,20.2,39.9,,,,
,COC(=O)CCC[C@@H]1[C@H]2CCCN3CCC[C@H](CN1Cc1c[nH]c4ccc(Cl)cc14)[C@@H]23,> 50,17.9,> 50,,,,
,O=C1CCC[C@@H]2[C@H]3CCCN4CCC[C@H](CN12)[C@@H]34 [SOPHORIDINE],,5380,5840,Active,1204.27,0.97,93.38
,COC(=O)CCC[C@@H]1[C@H]2CCCN3CCC[C@H](CN1Cc1cn(Cc4ccc(Br)cc4)c4ccccc14)[C@@H]23,4.8,4.3,3.5,,,,
,COC(=O)CCC[C@@H]1[C@H]2CCCN3CCC[C@H](CN1Cc1cn(Cc4ccc(Cl)cc4)c4ccc(F)cc14)[C@@H]23,7.3,6.1,10.6,,,,
,COC(=O)CCC[C@@H]1[C@H]2CCCN3CCC[C@H](CN1Cc1c[nH]c4cc(F)ccc14)[C@@H]23,> 50,17.1,> 50,,,,
,COC(=O)CCC[C@@H]1[C@H]2CCCN3CCC[C@H](CN1Cc1c[nH]c4ccc(F)cc14)[C@@H]23,> 50,> 50,> 50,,,,
,COC(=O)CCC[C@@H]1[C@H]2CCCN3CCC[C@H](CN1Cc1c[nH]c4cccc(F)c14)[C@@H]23,> 50,> 50,> 50,,,,

inhibition [2],Structure (SMILES),IC50 (HepG2 [1]) [µM],IC50 (CNE-2) [µM],IC50 (A549) [µM],Activity (HepG2 [3]),Activity (HepG2 [4]) [mm3],Activity (HepG2 [5]) [g],T/C (HepG2 [6]) [%]
,CCCCn1cc(CN2C[C@H]3CCCN4CCC[C@@H]([C@H]34)[C@H]2CCCC(=O)OC)c2ccccc21,6.2,8.6,42.8,,,,
,COC(=O)CCC[C@@H]1[C@H]2CCCN3CCC[C@H](CN1Cc1cn(CC4CC4)c4ccccc14)[C@@H]23,14.4,13.4,30.3,,,,
,COC(=O)CCC[C@@H]1[C@H]2CCCN3CCC[C@H](CN1Cc1c[nH]c4ccc(C#N)cc14)[C@@H]23,> 50,15.3,> 50,,,,
,COC(=O)CCC[C@@H]1[C@H]2CCCN3CCC[C@H](CN1Cc1c[nH]c4ccc([N+](=O)[O-])cc14)[C@@H]23,> 50,> 50,> 50,,,,
Active,COC(=O)CCC[C@@H]1[C@H]2CCCN3CCC[C@H](CN1Cc1cn(Cc4ccccc4)c4ccccc14)[C@@H]23,5.5,3.3,43.4,,,,
,COC(=O)CCC[C@@H]1[C@H]2CCCN3CCC[C@H](CN1Cc1c[nH]c4ccc(C)cc14)[C@@H]23,23.8,49.4,> 50,,,,
Active,OCCCC[C@@H]1[C@H]2CCCN3CCC[C@H](CN1Cc1cn(Cc4ccccc4)c4ccccc14)[C@@H]23,2.3,2.2,33.7,,,,
,COC(=O)CCC[C@@H]1[C@H]2CCCN3CCC[C@H](CN1Cc1cn(Cc4ccccc4F)c4ccccc14)[C@@H]23,21.7,14.8,49.3,,,,
,COC(=O)CCC[C@@H]1[C@H]2CCCN3CCC[C@H](CN1Cc1cn(C)c4ccccc14)[C@@H]23,15.2,43.4,42.8,,,,
,COC(=O)CCC[C@@H]1[C@H]2CCCN3CCC[C@H](CN1Cc1c[nH]c4ccc(OC)cc14)[C@@H]23,> 50,> 50,> 50,,,,
,COC(=O)CCC[C@@H]1[C@H]2CCCN3CCC[C@H](CN1Cc1cn(Cc4ccc(C(F)(F)F)cc4)c4ccc(F)cc14)[C@@H]23,7.7,6.9,12.8,,,,
,CCn1cc(CN2C[C@H]3CCCN4CCC[C@@H]([C@H]34)[C@H]2CCCC(=O)OC)c2ccccc21,12.8,19.4,37.4,,,,
,CC[C@@]1(O)C(=O)OCc2c1cc1n(c2=O)Cc2cc3ccccc3nc2-1 [CAMPTOTHECIN],13.2,0.1,5.5,,,,
,COC(=O)CCC[C@@H]1[C@H]2CCCN3CCC[C@H](CN1Cc1c(C(=O)OC)[nH]c4ccccc14)[C@@H]23,> 50,26.4,> 50,,,,
Active,COC(=O)CCC[C@@H]1[C@H]2CCCN3CCC[C@H](CN1Cc1cn(Cc4ccc5ccccc5c4)c4ccccc14)[C@@H]23,8.6,7.8,24,,,,
